Laboratory results published in ChEMBL document CHEMBL4382240, “Discovery of novel 2,5-dihydroxyterephthalamide derivatives as multifunctional agents for the treatment of Alzheimer's disease” (Bioorg Med Chem, 2018).
Calls of active or inactive are those of the source. No cut-off for these calls is given here.

Assays:
[1] = target: Acetylcholinesterase (Electrophorus electricus) (UniProt O42275); experiment: Mixed-type inhibition of electric eel AChE at 2.5 to 10 uM preincubated for 15 mins followed by varying levels of acetylthiocholine iodide substrate addition by Lineweaver-Burk plot analysis
[2] = Metal chelating activity assessed as compound-Al3+ complex formation at 37.5 uM after 30 mins by UV spectrometry method
Method in brief: (§1)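 Compound and metal salt (CuCl2, ZnCl2, FeSO4 or AlCl3), each 37.5 µM final in methanol, incubated 30 min at room temperature. UV-vis spectra recorded from 200 to 600 nm and compared with the compound alone.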

[3] = Metal chelating activity assessed as compound-Zn2+ complex formation at 37.5 uM after 30 mins by UV spectrometry method; method in brief: as §1
[4] = Inhibition of Cu2+ induced human amyloid beta (1 to 42) aggregation at 25 uM after 24 hrs by Thioflavin T based fluorometric assay relative to control
Method in brief: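 Aβ1-42 (25 µM) and Cu2+ (25 µM) in HEPES buffer (20 mM, pH 6.6, 150 mM NaCl), with or without compound (25 µM final), incubated 24 h at 37 °C. ThT (5 µM) in glycine-NaOH, pH 8.5, added and fluorescence read. Triplicate; three independent experiments.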

[5] = target: Amyloid-beta precursor protein (Homo sapiens, UniProt P05067); experiment: Disaggregation of self-induced preformed fibrils of human amyloid beta (1 to 42) at 25 uM after 24 hrs by Thioflavin T based fluorometric assay relative to control
Method in brief: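 Aβ1-42 diluted in HEPES buffer (20 mM, pH 6.6, 150 mM NaCl) and pre-aggregated 24 h at 37 °C. Compound (25 µM) then added for another 24 h at 37 °C on a sealed plate. Remaining fibrils read by ThT fluorescence in glycine-NaOH, pH 8.5. Triplicate; three independent experiments.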

[6] = Cytotoxicity against […] cells assessed as decrease in cell viability up to 10 uM measured after 24 hrs by MTT assay; format: cell-based
Method in brief: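 BV-2 cells grown 24 h, then treated with compound (0.5, 2.5, 10.0 µM) for 30 min, with or without LPS (1.0 µg/mL), for a further 24 h. MTT (5 mg/mL) added for 4 h, formazan dissolved in DMSO, A490 read. Viability given as percent of untreated cells. Triplicate wells; three independent experiments.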

[7] = Anti-inflammatory activity in […] cells assessed as inhibition of LPS-stimulated NO release at 2.5 uM preincubated for 30 mins followed by LPS stimulation and measured after 24 hrs by Griess reagent based assay relative to control; format: functional; conditions: BV-2
Method in brief: (§2)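 BV-2 cells cultured 24 h in DMEM (10% FBS, glutamine, pyruvate, pen/strep) at 37 °C, 5% CO2. Compound (DMSO stock diluted in PBS) added 30 min before LPS (1.0 µg/mL), then 24 h. Nitrite in supernatant measured by Griess reagent for 10 min at room temperature, A540, against a NaNO2 standard curve. Triplicate wells; mean ± SD of three independent experiments.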

[8] = Anti-inflammatory activity in […] cells assessed as inhibition of LPS-stimulated NO release at 10 uM preincubated for 30 mins followed by LPS stimulation and measured after 24 hrs by Griess reagent based assay relative to control; format: functional; conditions: BV-2; method in brief: as §2
[9] = organism: Homo sapiens; experiment: Anti-inflammatory activity in […] cells assessed as inhibition of LPS-stimulated TNFalpha release preincubated for 30 mins followed by LPS stimulation and measured after 24 hrs by ELISA; format: functional, cell-based
Method in brief: (§3)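 Confluent BV-2 cells in DMEM preincubated 30 min with compound, tested over 0.5–10 µM, then stimulated with LPS (1.0 µg/mL) for 24 h. Released TNF-α measured by ELISA following kit instructions. Triplicate wells; mean ± SD of three independent experiments.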

[10] = Anti-inflammatory activity in […] cells assessed as inhibition of LPS-stimulated TNFalpha release at 2.5 uM preincubated for 30 mins followed by LPS stimulation and measured after 24 hrs by ELISA relative to control; format: functional; conditions: BV-2; method in brief: as §3

Chain of Acetylcholinesterase (Electrophorus electricus) (O42275 24-633 limits assumed): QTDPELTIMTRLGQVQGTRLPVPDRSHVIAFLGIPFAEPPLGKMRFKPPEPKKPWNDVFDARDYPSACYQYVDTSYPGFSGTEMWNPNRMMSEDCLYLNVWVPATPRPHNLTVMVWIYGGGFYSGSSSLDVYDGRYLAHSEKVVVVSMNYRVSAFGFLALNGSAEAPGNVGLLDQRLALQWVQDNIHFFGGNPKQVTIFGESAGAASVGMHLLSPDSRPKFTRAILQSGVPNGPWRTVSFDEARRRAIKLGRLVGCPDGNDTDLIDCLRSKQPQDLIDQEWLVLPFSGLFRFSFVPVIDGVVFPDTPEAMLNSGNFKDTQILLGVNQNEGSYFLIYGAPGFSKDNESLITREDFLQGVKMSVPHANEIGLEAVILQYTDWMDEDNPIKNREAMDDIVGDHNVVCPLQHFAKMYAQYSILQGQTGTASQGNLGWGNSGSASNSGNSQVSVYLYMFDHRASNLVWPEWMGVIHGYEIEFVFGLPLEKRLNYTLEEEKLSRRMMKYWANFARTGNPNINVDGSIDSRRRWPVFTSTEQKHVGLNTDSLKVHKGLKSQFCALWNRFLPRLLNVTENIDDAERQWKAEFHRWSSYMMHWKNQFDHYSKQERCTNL
Chain of Amyloid-beta precursor protein (P05067 whole entry): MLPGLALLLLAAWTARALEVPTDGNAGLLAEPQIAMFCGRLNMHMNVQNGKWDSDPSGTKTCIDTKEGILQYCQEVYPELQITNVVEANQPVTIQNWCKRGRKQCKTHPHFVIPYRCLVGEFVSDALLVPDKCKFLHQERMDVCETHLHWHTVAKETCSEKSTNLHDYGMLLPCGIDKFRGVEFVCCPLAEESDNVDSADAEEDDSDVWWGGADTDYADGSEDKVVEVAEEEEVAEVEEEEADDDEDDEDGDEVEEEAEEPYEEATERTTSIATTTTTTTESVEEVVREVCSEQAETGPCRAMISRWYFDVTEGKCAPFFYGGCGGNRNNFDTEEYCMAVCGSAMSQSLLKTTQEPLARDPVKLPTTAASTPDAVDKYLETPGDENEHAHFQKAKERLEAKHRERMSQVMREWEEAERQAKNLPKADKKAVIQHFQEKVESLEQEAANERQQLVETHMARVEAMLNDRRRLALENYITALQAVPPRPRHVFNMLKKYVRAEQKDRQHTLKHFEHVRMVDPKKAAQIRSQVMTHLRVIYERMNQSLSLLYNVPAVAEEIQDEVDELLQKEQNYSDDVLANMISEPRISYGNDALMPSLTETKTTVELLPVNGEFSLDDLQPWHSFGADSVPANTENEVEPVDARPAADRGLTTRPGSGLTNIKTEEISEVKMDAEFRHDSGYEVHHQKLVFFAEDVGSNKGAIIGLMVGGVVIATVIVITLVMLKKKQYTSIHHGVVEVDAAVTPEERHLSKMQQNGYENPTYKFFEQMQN

CCN(CCCCNC(=O)c1cc(O)c(C(=O)NCCCCN(CC)Cc2ccccc2OC)cc1O)Cc1ccccc1OC
inhibition [1]: Active
Activity [2]: Active
Activity [3]: inactive
inhibition [4]: 71.7%
Activity [5]: 75.2%
Activity [6]: Non-Toxic
inhibition at 2.5 µM [7]: 30%
inhibition at 10 µM [8]: 58.3%
inhibition [9]: Dose-dependent effect
inhibition at 2.5 µM [10]: 37.1%
